From ChEMBL document CHEMBL1149528, “4-Phenyl-4-[1H-imidazol-2-yl]-piperidine derivatives as non-peptidic selective delta-opioid agonists with potential anxiolytic/antidepressant properties. Part 2” (Bioorg Med Chem Lett, 2007)

Assays:
[1] = target: Opioid receptors; delta & kappa (Homo sapiens) (UniProt P41145+P41143); experiment: Selectivity for delta opioid receptor over kappa opioid receptor; type: protein assay
[2] = target: Delta-type opioid receptor (Homo sapiens, UniProt P41143); experiment: Displacement of [3H]DPDPE from cloned human delta opioid receptor
Mu-type opioid receptor = Mu-type opioid receptor (Homo sapiens, UniProt P35372); experiment: Displacement of [3H]DAMGO from cloned human mu opioid receptor
[3] = target: Kappa-type opioid receptor (Homo sapiens, UniProt P41145); experiment: Displacement of [3H]U-69593 from cloned human kappa opioid receptor
[4] = target: Opioid receptors; mu & delta (Homo sapiens) (UniProt P41143+P35372); experiment: Selectivity for delta opioid receptor over mu opioid receptor; type: protein assay
Mus musculus [5] = organism: Mus musculus; experiment: Decrease in duration of immobility in mouse assessed as lowest active dose by tail suspension test
Mus musculus [6] = organism: Mus musculus; experiment: Anxiolytic activity in mouse assessed as lowest active dose by neonatal ultrasonic vocalization test; type: functional
Method in brief: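 Neonatal mice; read-out is the number and duration of ultrasonic calls. The value is the lowest dose tested that gave a statistically significant reduction in calls.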

Sequence of Kappa-type opioid receptor (P41145 whole entry): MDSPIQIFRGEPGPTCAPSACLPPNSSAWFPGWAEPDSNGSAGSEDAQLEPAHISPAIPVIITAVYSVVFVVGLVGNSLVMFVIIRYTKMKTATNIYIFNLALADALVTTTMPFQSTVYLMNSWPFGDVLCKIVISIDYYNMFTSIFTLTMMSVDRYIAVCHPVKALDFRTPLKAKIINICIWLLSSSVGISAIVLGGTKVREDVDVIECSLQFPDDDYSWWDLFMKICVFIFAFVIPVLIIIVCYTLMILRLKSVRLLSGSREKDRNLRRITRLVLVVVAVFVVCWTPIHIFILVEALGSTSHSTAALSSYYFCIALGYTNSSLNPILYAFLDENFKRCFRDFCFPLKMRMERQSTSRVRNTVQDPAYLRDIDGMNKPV
Sequence of Opioid receptors; mu & delta (Homo sapiens) (P35372 whole entry, looked up): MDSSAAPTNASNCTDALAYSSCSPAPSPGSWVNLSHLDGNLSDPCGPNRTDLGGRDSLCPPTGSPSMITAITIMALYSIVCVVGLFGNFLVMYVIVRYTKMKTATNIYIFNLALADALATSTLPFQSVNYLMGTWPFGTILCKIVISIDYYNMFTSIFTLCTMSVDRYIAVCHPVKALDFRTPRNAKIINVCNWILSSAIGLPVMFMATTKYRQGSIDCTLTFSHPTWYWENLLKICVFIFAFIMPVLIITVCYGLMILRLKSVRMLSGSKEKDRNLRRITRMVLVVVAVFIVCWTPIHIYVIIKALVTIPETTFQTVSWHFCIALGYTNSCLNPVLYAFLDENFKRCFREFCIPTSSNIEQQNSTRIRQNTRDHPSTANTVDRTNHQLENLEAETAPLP
Sequence of Opioid receptors; mu & delta (Homo sapiens) (P41143 whole entry, looked up): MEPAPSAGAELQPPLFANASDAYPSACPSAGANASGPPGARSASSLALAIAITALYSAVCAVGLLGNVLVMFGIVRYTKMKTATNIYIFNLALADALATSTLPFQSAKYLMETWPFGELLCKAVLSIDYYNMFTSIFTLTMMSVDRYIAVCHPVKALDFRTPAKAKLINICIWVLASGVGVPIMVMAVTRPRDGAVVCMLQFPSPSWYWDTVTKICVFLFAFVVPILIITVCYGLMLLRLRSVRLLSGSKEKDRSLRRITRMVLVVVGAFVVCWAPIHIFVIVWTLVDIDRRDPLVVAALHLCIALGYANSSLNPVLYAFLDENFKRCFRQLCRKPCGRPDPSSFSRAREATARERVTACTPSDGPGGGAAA
Sequence of Mu-type opioid receptor (P35372 whole entry): as the sequence (P35372 whole entry, looked up) above
Sequence of Delta-type opioid receptor (P41143 whole entry): as the sequence (P41143 whole entry, looked up) above
Sequence of Opioid receptors; delta & kappa (Homo sapiens) (P41143 whole entry, looked up): as above
Sequence of Opioid receptors; delta & kappa (Homo sapiens) (P41145 whole entry, looked up): as the sequence (P41145 whole entry) above

| SMILES | Ki [2] [nM] | Ki (Mu-type opioid receptor) [nM] | Ki [3] [nM] | Ratio Ki [4] | further results |
| --- | --- | --- | --- | --- | --- |
| O=C(OC1CCCCC1)N1CCC(c2ccccc2)(c2nccn2Cc2ccccc2)CC1 | 7.4 | > 465 | 121 | > 63 | Ratio Ki [1]: 16 |
| COC(=O)c1cccc(Cn2ccnc2C2(c3ccccc3)CCN(C(=O)c3ccccc3)CC2)c1 | 85 | > 465 |  | > 5.5 |  |
| CCOC(=O)N1CCC(c2ccccc2)(c2nccn2Cc2ccc3ccccc3c2)CC1 | 642 | > 465 | 3120 | > 0.7 | Ratio Ki [1]: 4.8 |
| COC(=O)c1ccc(Cn2ccnc2C2(c3ccccc3)CCN(C(=O)c3ccccc3)CC2)cc1 |  | > 4650 | 88 |  |  |
| CCOC(=O)N1CCC(c2ccccc2)(c2nccn2Cc2cccc(F)c2)CC1 |  | > 465 | > 4650 |  |  |
| CCC(=O)N1CCC(c2ccccc2)(c2nccn2Cc2ccccc2)CC1 |  | > 465 |  |  |  |
| Cc1cc(C)c(C(=O)N2CCC(c3ccccc3)(c3nccn3Cc3ccccc3)CC2)c(C)c1 | 125 | > 4650 |  | > 37 |  |
| CC(C)OC(=O)N1CCC(c2ccccc2)(c2nccn2Cc2ccccc2)CC1 |  | > 465 | 201 |  |  |
| Cc1cc(C)cc(C(=O)N2CCC(c3ccccc3)(c3nccn3Cc3ccccc3)CC2)c1 |  | > 465 | 284 |  |  |
| COCC(=O)N1CCC(c2ccccc2)(c2nccn2Cc2ccc(C(=O)OC)cc2)CC1 |  | > 4650 | 65 |  |  |
| CC(c1ccccc1)n1ccnc1C1(c2ccccc2)CCN(C(=O)c2ccccc2)CC1 (stereo not drawn) |  | > 4650 | 334 |  |  |
| CCOC(=O)N1CCC(c2ccccc2)(c2nccn2C/C=C/c2ccccc2)CC1 | 280 | > 465 |  | > 1.6 |  |
| O=C(c1cc(C(F)(F)F)cc(C(F)(F)F)c1)N1CCC(c2ccccc2)(c2nccn2Cc2ccccc2)CC1 | 29 | > 465 |  | > 16 |  |
| O=C(OCc1ccccc1)N1CCC(c2ccccc2)(c2nccn2Cc2ccccc2)CC1 |  | > 465 | 121 |  |  |
| CC(C)C(=O)N1CCC(c2ccccc2)(c2nccn2Cc2ccccc2)CC1 | 48 | > 465 | 621 | > 10 | Ratio Ki [1]: 13 |
| O=C(c1ccccc1)N1CCC(c2ccccc2)(c2nccn2Cc2ccccc2)CC1 |  | > 4650 | 124 |  | Activity (Mus musculus [5]): 10 mg/kg; Activity (Mus musculus [6]): < 1 mg/kg |
| CCOC(=O)N1CCC(c2ccccc2)(c2nccn2Cc2cccc(OC)c2)CC1 |  | > 4650 | 366 |  |  |
| CCOC(=O)N1CCC(c2ccccc2)(c2nccn2Cc2ccccn2)CC1 | 173 | > 465 |  | > 2.7 |  |

| SMILES | Ki [2] [nM] | Ki (Mu-type opioid receptor) [nM] | Ki [3] [nM] | Ratio Ki [4] | further results |
| --- | --- | --- | --- | --- | --- |
| COCC(=O)N1CCC(c2ccccc2)(c2nccn2C(C)c2ccccc2)CC1 (stereo not drawn) |  | > 4650 | > 4650 |  |  |
| CCN(CC)C(=O)c1ccc(Cn2ccnc2C2(c3ccccc3)CCN(C(=O)c3ccccc3)CC2)cc1 | 158 | > 4650 |  | > 29 |  |
| COCC(=O)N1CCC(c2ccccc2)(c2nccn2Cc2ccccc2)CC1 |  | > 465 | 622 |  |  |
| O=C(Cc1ccccc1)N1CCC(c2ccccc2)(c2nccn2Cc2ccccc2)CC1 |  | > 465 |  |  |  |
| CCCCOC(=O)N1CCC(c2ccccc2)(c2nccn2Cc2ccccc2)CC1 |  | > 465 | 188 |  |  |
| CC(=O)N1CCC(c2ccccc2)(c2nccn2Cc2ccccc2)CC1 |  | > 465 | 1010 |  |  |
| CCOC(=O)N1CCC(c2ccccc2)(c2nccn2Cc2ccccc2)CC1 |  |  |  |  | Activity (Mus musculus [5]): 30 mg/kg; Activity (Mus musculus [6]): 10 mg/kg |
| O=C(C1CC1)N1CCC(c2ccccc2)(c2nccn2Cc2ccccc2)CC1 | 23 | > 465 |  | > 20 |  |
| CC(C)(C)C(=O)N1CCC(c2ccccc2)(c2nccn2Cc2ccccc2)CC1 |  | > 4650 |  |  |  |
| CCCOC(=O)N1CCC(c2ccccc2)(c2nccn2Cc2ccccc2)CC1 |  | > 465 | > 4650 |  |  |
| CCOC(=O)N1CCC(c2ccccc2)(c2nccn2C(C)c2ccccc2)CC1 (stereo not drawn) |  | > 465 | 62 |  |  |
| CCOC(=O)N1CCC(c2ccccc2)(c2nccn2Cc2ccc(O)cc2)CC1 |  | > 465 | 108 |  |  |
| CCOC(=O)N1CCC(c2ccccc2)(c2nccn2Cc2ccc(C(=O)OC)cc2)CC1 |  | > 465 | 25 |  |  |
| COC(=O)N1CCC(c2ccccc2)(c2nccn2Cc2ccccc2)CC1 |  | > 4650 |  |  |  |
| CCOC(=O)N1CCC(c2ccccc2)(c2nccn2CC2CCCCC2)CC1 | 147 | > 465 |  | > 3.2 |  |
| CCOC(=O)N1CCC(c2ccccc2)(c2nccn2Cc2ccc(F)cc2)CC1 | 51 | > 465 |  | > 6.5 |  |
| CC(C)(C)OC(=O)N1CCC(c2ccccc2)(c2nccn2Cc2ccccc2)CC1 |  | > 465 | 84 |  |  |
| CCOC(=O)N1CCC(c2ccccc2)(c2nccn2Cc2ccc(OC)cc2)CC1 |  | > 4650 | 201 |  |  |
